Source: PubChem BioAssay
SF-1 act – activates the human nuclear receptor SF-1 | AID 522 | Q13285 | hit rate 1.9% among 65,000 | activation, % at 10 µM | CHO-K1 Gal4-SF-1 LBD luciferase reporter; % increase over DMSO SF-1-specific signal;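 active = activation above the mean activation of all tested compounds plus 3 SD, cut at about 50% in these data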
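Material: CHO-K1 cells with Gal4–hSF-1 LBD chimera plus Gal4-driven luciferase / Input: 4,000 CHO-K1 cells per well / Incubation: compound exposure 20 h at 37 °C / Signal: luminescence read 15 min after SteadyLite luciferase reagent, after room-temperature equilibration / Read-out: percent activation versus DMSO / Benchmarks: DMSO negative control and −SF1 background wells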
M1 agonist – M1 muscarinic receptor agonism. B-score at 10 µM. CHO-M1 cells, Fluo-4 calcium fluorescence, agonist mode; active compounds read high. hit rate 3% among 64,000;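 active = fluorescence rise, raw or as B-score row- and column-corrected plate score, outside the 99.7% band of its plate's samples, either direction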
M1 antag – M1 muscarinic receptor (rat) antagonism. P08482. CHO-M1 cells, Fluo-4 calcium, ACh EC80 antagonist mode; active compounds read low. B-score at 10 µM. hit rate 3.4% among 64,000. AID 628;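 active = calcium fluorescence response, raw or row-and-column corrected B-score, differing from the plate sample mean either way at a set confidence level, mostly lower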
mHtt clearance – mutant huntingtin protein clearance; HeLa Exon1htt(103Q)mCFP, aggregate imaging; zero = plate's median compound well; inhibition, % at 1.5 µM; hit rate 0.42% among 47,000;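 active = inhibition of aggregate fluorescence above about 70%, also judged a hit by eye on the cell image, limit read from the data, passing the limit was not always enough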;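 also: cells exposed to compound for three days before fixation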
D1 mod – allosteric modulators of human D1 dopamine receptor; AID 641; HEK293 D1, CRE-luciferase, dopamine EC30 potentiation; actives deviate in either direction; P21728; hit rate 5.9% among 58,000; B-score at 10 µM;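 active = luminescence count or its row- and column-corrected plate score outside the 99.7% band of the plate's sample wells, on either side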
RORA act – activates the human nuclear receptor RORA | hit rate 1.5% among 65,000 | P35398 | CHO-K1 Gal4-RORA LBD luciferase reporter, luminescence; percent increase over mock-subtracted basal signal | activation, % at 10 µM;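 active = activation above the mean of all tested compounds plus 3 SD, cut at about 49% in these data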;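 also: 0% = DMSO-treated RORA cells and 100% = added signal equal to DMSO minus mock-transfected cells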
Target sequence (P35398 whole entry, looked up, the tested form may be a part): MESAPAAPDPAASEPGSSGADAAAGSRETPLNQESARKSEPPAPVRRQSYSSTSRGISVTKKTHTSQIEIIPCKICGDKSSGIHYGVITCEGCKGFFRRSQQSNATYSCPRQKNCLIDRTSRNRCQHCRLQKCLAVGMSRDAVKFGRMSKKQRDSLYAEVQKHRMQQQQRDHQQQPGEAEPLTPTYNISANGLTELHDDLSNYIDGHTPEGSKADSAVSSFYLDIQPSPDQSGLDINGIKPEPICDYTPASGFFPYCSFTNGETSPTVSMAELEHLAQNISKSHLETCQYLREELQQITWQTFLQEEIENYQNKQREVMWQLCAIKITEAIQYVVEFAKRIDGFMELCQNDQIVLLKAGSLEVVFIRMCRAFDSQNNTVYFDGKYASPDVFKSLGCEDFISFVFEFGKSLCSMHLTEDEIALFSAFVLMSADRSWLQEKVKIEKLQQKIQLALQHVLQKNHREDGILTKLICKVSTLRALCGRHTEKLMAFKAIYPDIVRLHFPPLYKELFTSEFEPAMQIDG
D1 mod confirm – D1 receptor (human) allosteric modulation, confirmed; shares compounds with D1 mod; HEK293 D1 CRE-luciferase, dopamine EC30 potentiation; active compounds read high; luminescence at 10 µM; hit rate 88% among 2,200; AID 642;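 active = luminescence in either of two replicates above the same-plate mean plus 3 SD of the low-dose dopamine control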
D1 no dopamine – activates D1 CRE-luciferase signal without dopamine present | shares compounds with D1 mod | hit rate 0.8% among 1,900 | luminescence at 10 µM | HEK293 D1 CRE-luciferase, luminescence, no dopamine; active compounds read high; in the data active = luminescence above about 3900
Isoprot counter – counter-screen for D1 modulators: isoproterenol response in HEK293 cells. hit rate 63% among 2,200. HEK293 D1 CRE-luciferase, isoproterenol EC30 counter-screen. calls only at 10 µM. shares compounds with D1 mod. AID 647;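 active = luminescence in either replicate above plate mean of wells with a partly effective reference agonist dose plus 3 SD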;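 also: isoproterenol raises cAMP through native beta-adrenoceptor Gs so signal bypasses D1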
An asterisk follows results filed as active; i = inactive; . = no result shown; + = active, no number. Sampled rows, rich in hits. Any-hit rate of the full collection: about 11%.

SMILES	SF-1 act	M1 agonist	M1 antag	mHtt clearance	D1 mod	RORA act	D1 mod confirm	D1 no dopamine	Isoprot counter
CCOC(=O)N1CCN(C(=O)c2cn(CCOC)c(=O)c3c2c2ccccc2n3C)CC1	-1	-0.07	-0.86	-20	-0.26	-18	.	.	.
COc1ccc(-c2cn3ccccc3n2)cc1OC	30	-0.14	0.0029	5	12*	49*	12712*	.	+
CCN=C(Nc1ccc2c(c1)OCO2)SC1CC(=O)N(c2ccccc2F)C1=O (configuration not stated)	-12	-0.3	0.14	-8	6.4*	-9	12104*	2380	+
Clc1cccc(NCc2nnc(SCc3ccccc3)o2)c1	6	0.052	-0.43	.	3.2*	-2	7948*	.	i
Cc1ccc(-c2noc(C3CCCN(C(=O)C4CCCCC4)C3)n2)o1 (configuration not stated)	14	-0.054	-0.071	.	.	17	.	.	.
CC(C)C1Cc2c(C#N)c(N)n(C)c(=S)c2CO1 (configuration not stated)	4	0.82	0.46	.	9.8*	-8	11952*	1676	+
OC1CCCN(c2c3c(nc4cc(-c5cccc(Cl)c5)nn24)CCC3)C1 (configuration not stated)	-9	-0.3	-0.17	30	3.3*	0	16460*	1624	+
CCOC(=O)CSc1nc2sc3c(c2c(=O)n1CC)CC(C)(C)OC3	.	-0.52	-0.6	-10	5.9*	.	8088*	1472	+
COc1cccc(CSc2nnc(-c3ccco3)n2C)c1	5	-0.018	-0.11	-13	-0.041	34	.	.	.
CC(=O)c1cc2c(cc1NC(=O)C1CC1)OCO2	.	.	.	-6	.	.	.	.	.
Cc1ccc(C(C)C)c(OCC(=O)Nc2ccccc2N2CCN(C)CC2)c1	5	0.8	-0.22	-29	.	-7	.	.	.
Cc1sc2nc(C3CC3)nc(NCCNS(C)(=O)=O)c2c1C	7	0.0089	0.21	.	6.5*	-9	10452*	1764	i
NC(=O)COc1c(-c2ccccc2)oc2ccccc2c1=O	-10	-0.17	0.2	.	2.6*	-6	15448*	1588	+
COCCn1c(=O)[nH]c2cc(C(=O)NCCN3CCN(c4ccccc4F)CC3)ccc2c1=O	7	.	.	.	-0.86	-18	.	.	.
Cn1c(=O)c2c(SCc3ccccc3)nc(-c3ccco3)nc2n(C)c1=O	-11	0.22	-0.27	.	3.3*	-5	12880*	1832	i
CN(C(=O)c1coc(=O)c2ccccc12)c1ccc(F)cc1	6	-0.13	0.4	.	0.44	1	.	.	.
O=C1CSc2ccccc2N1Cc1ccccc1F	-6	1.2	0.79	12	3.5*	-7	6672*	1472	i
COc1ccc(CN2CCCCC2C(=O)Nc2ccc(OC)c(OC)c2)cc1OC (configuration not stated)	-7	0.021	0.76	-3	7.2*	-28	14900*	1604	+
Cc1cc(=O)[nH]c2ccccc12	-8	0.59	0.64	.	-0.034	-13	.	.	.
CC(NC(=O)C1CCC(=O)N1Cc1ccc(F)cc1)c1ccc2c(c1)OCCO2 (configuration not stated)	9	0.073	-0.029	-22	2.1*	-13	5700	1736	i
N#Cc1c2c(c(NCCCN3CCOCC3)n3c1nc1ccccc13)CCC2	17	-0.24	-1.1	-16	0.0091	4	.	.	.
COc1ccc(-c2coc3cc(O)ccc3c2=O)cc1OC	37	-1.8	0.9	.	4.6*	78*	9756*	1616	i
Clc1ccccc1OCc1nc(-c2ccccn2)no1	18	-0.6	-0.31	.	-2.3	-5	.	.	.
COc1cccc(Cn2nnc(C(=O)NCc3ccccc3Cl)c2N)c1	7	-0.48	-2.1	-134	6.8*	-6	16056*	1908	+
CSc1cccc(NC(=O)COc2ccccc2)c1	1	1.2	0.076	39	0.24	-13	.	.	.
SMILES	SF-1 act	M1 agonist	M1 antag	mHtt clearance	D1 mod	RORA act	D1 mod confirm	D1 no dopamine	Isoprot counter
c1cncc(CNc2c3c(nc4nnnn24)CCCC3)c1	-6	-0.33	-0.7	.	.	-9	.	.	.
Cc1ccc(CNc2nc3ccccc3n3nnnc23)cc1	33	0.27	0.91	.	3.4*	22	15516*	1588	i
CCN1CCCC1CNC(=O)Cn1cccc1C(=O)c1ccccc1C (configuration not stated)	5	-0.22	0.037	-11	-0.51	2	.	.	.
Cn1nnnc1SCC(=O)N1CCN(c2cccc(Cl)c2)CC1	5	-0.78	-0.24	.	-0.76	-6	.	.	.
COc1ccc(-c2cnc(N)nc2-c2ccc(OC)cc2O)cc1	13	0.54	0.11	18	14*	4	16148*	.	+
COc1ccccc1C1=Nn2c(nnc2C2CCCCC2)SC1	2	0.3	0.13	-64	11*	-11	20508*	1724	+
Fc1ccc(-n2c(-c3ccco3)nc3nc4ccccc4nc32)cc1	-4	-0.07	0.55	.	15*	0	25288*	1548	+
Cc1ccc(CNS(=O)(=O)c2ccc3oc(C(=O)O)c(C)c3c2)cc1	5	-0.26	0.23	24	-0.07	-25	.	.	.
CCCCCSc1nc2c(cnn2-c2ccccc2)c(=O)[nH]1	-2	-0.66	-0.13	.	2.9*	-7	13144*	1508	i
CCOc1ccc(C(=O)OCc2nnc(-c3cccs3)o2)cc1OC	0	-1.3	0.018	.	15*	0	16352*	1560	+
O=C(Nc1ccc2c(c1)OCO2)C1CCN(S(=O)(=O)Cc2ccccc2)CC1	-14	-0.77	0.47	.	0.17	-1	.	.	.
Cc1ccc(-n2ncc3c(=O)[nH]c(SC(C)C)nc32)cc1	-16	-1.2	0.055	.	17*	17	12920*	1492	+
